ChEMBL document CHEMBL4052614, “Novel 3',5'-diprenylated chalcones inhibited the proliferation of cancer cells in vitro by inducing cell apoptosis and arresting cell cycle phase” (Eur J Med Chem, 2017)
Calls of active or inactive are those of the source. No cut-off for these calls is given here.

Key:
HEL [1] = assay: Growth inhibition of HEL cells at 5 umol/L after 48 hrs by MTT assay relative to control; type: functional; conditions: Homo sapiens; for inhibition of growth at 5 µM: read-out: GI
In short: (§1)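 Cells kept in DMEM/10% FBS at 37 °C, 5% CO2, seeded at 4×10^3–8×10^3 cells/well, 24 h attachment, then 48 h with compound at 5 µmol/L. MTT (5 mg/mL solution) added for 4 h at 37 °C, formazan taken up in DMSO, A490 read. Percent inhibition as mean ± SD of three independent experiments. Doxorubicin as positive control.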

K562 [2] = assay: Growth inhibition of human K562 cells at 5 umol/L after 48 hrs by MTT assay relative to control; type: functional; conditions: for inhibition of growth at 5 µM: K562, 48 h, read-out: GI; in short: as §1
K562 [3] = assay: Cytotoxicity against human K562 cells after 48 hrs by MTT assay; type: functional, cell-based; conditions: K562, 48 h
In short: (§2)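 Cells kept in DMEM/10% FBS at 37 °C, 5% CO2, seeded at 4×10^3–8×10^3 cells/well and left 24 h to adhere. Exposed 48 h to a range of concentrations. MTT (5 mg/mL solution) added for 4 h at 37 °C, formazan dissolved in DMSO, absorbance read at 490 nm. IC50 derived from concentration–inhibition relation. Doxorubicin as positive control.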

HEL [4] = assay: Cytotoxicity against HEL cells after 48 hrs by MTT assay; type: functional, cell-based; conditions: Homo sapiens; in short: as §2
PC-3 [5] = assay: Cytotoxicity against human PC3 cells after 48 hrs by MTT assay; type: functional, cell-based; conditions: PC-3, 48 h; in short: as §2
PC-3 [6] = assay: Growth inhibition of human PC3 cells at 5 umol/L after 48 hrs by MTT assay relative to control; type: functional; conditions: for inhibition of growth at 5 µM: PC-3, 48 h, read-out: GI; in short: as §1
MDA-MB-231 = assay: Growth inhibition of human MDA-MB-231 cells at 5 umol/L after 48 hrs by MTT assay relative to control; type: functional; conditions: for inhibition of growth at 5 µM: MDA-MB-231, 48 h, read-out: GI; in short: as §1
HEL [7] = assay: Induction of apoptosis in HEL cells assessed as viable cells at 10 umol/L after 48 hrs by annexin V-FITC/propidium iodide staining based flow cytometry (reference value: 94%); type: functional; conditions: Homo sapiens, read-out: Activity
HEL [8] = assay: Induction of apoptosis in HEL cells assessed as necrotic cells at 10 umol/L after 48 hrs by annexin V-FITC/propidium iodide staining based flow cytometry (reference value: 0.3%); type: functional, Homo sapiens
HEL [9] = assay: Induction of apoptosis in HEL cells assessed as viable cells at 5 umol/L after 48 hrs by annexin V-FITC/propidium iodide staining based flow cytometry (reference value: 93.1 to 94%); type: functional; conditions: Homo sapiens, read-out: Activity
HEL [10] = assay: Induction of apoptosis in HEL cells assessed as early apoptotic cells at 5 umol/L after 48 hrs by annexin V-FITC/propidium iodide staining based flow cytometry (reference value: 2.6 to 4.2%); type: functional, Homo sapiens
HEL [11] = assay: Induction of apoptosis in HEL cells assessed as necrotic cells at 5 umol/L after 48 hrs by annexin V-FITC/propidium iodide staining based flow cytometry (reference value: 0.3 to 1%); type: functional, Homo sapiens
HEL [12] = assay: Induction of apoptosis in HEL cells assessed as late apoptotic cells at 5 umol/L after 48 hrs by annexin V-FITC/propidium iodide staining based flow cytometry (reference value: 1.6 to 3.3%); type: functional, Homo sapiens
HEL [13] = assay: Induction of morphological changes in HEL cells assessed as reduction in cell number at 5 umol/L after 48 hrs by inverted fluorescence microscopic analysis; type: functional, cell-based; conditions: Homo sapiens
In short: (§3)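 Cells cultured in DMEM/10% FBS at 37 °C, 5% CO2. Exposed 48 h to 5 µmol/L compound alongside DMSO controls. Morphology (cell number, rounding, spacing, apoptotic bodies, spindle shape) observed under an inverted microscope with CCD camera.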

HEL [14] = assay: Induction of apoptosis in HEL cells assessed as late apoptotic cells at 10 umol/L after 48 hrs by annexin V-FITC/propidium iodide staining based flow cytometry (reference value: 1.6%); type: functional, Homo sapiens
HEL [15] = assay: Induction of apoptosis in HEL cells assessed as early apoptotic cells at 10 umol/L after 48 hrs by annexin V-FITC/propidium iodide staining based flow cytometry (reference value: 4.2%); type: functional, Homo sapiens
HEL [16] = assay: Induction of morphological changes in HEL cells assessed as formation of apoptotic bodies at 5 umol/L after 48 hrs by inverted fluorescence microscopic analysis; type: functional, cell-based; conditions: Homo sapiens; in short: as §3
HEL [17] = assay: Cell cycle arrest in HEL cells assessed as decrease in G2 phase accumulation at 5 umol/L after 48 hrs by propidium iodide staining based flow cytometric method; type: functional; conditions: Homo sapiens
In short: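 Cells grown in DMEM with 10% FBS and penicillin/streptomycin at 37 °C, 5% CO2, and passaged at least 3 times after thawing. Treated 48 h at 5 µmol/L, DMSO-treated controls. Harvested by trypsin, PBS-washed, fixed in ice-cold ethanol, blocked 1 h at 4 °C in 5% BSA/PBS, RNase 1 µg/mL 30 min at 37 °C, PI 20 µg/mL final. Phase percentages read from PI histograms. Mean ± SD, three independent experiments.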

Row | SMILES | inhibition of growth at 5 µM (HEL [1]) [%] | inhibition of growth at 5 µM (K562 [2]) [%] | inhibition of growth at 5 µM (PC-3 [6]) [%] | inhibition of growth at 5 µM (MDA-MB-231) [%] | growth inhibition (GI) (HEL [1]) | growth inhibition (GI) (K562 [2]) | other results
1 | COc1cccc2c1C(=O)c1c(O)c3c(c(O)c1C2=O)C[C@@](O)(C(=O)CO)C[C@@H]3O[C@H]1C[C@H](N)[C@H](O)[C@H](C)O1 [DOXORUBICIN] | 89.2 | 90.6 | 89.7 | 87.1 | – | – | IC50 (K562 [3]): 2410 nM; IC50 (HEL [4]): 2130 nM; IC50 (PC-3 [5]): 2630 nM
2 | CCOc1cc(/C=C/C(=O)c2cc(CC=C(C)C)c(OC)c(CC=C(C)C)c2O)ccc1O | 12.7 | 10.2 | 25.6 | 33.5 | – | – | –
3 | CCOc1cc(/C=C/C(=O)c2cc(CC=C(C)C)c(OC)c(CC=C(C)C)c2O)ccc1OC(=O)c1ccc(Cl)s1 | – | – | 34.3 | – | inactive | inactive | growth inhibition (GI) (MDA-MB-231): inactive
4 | COc1c(CC=C(C)C)cc(C(=O)/C=C/c2cccn2C)c(O)c1CC=C(C)C | – | 9.9 | 11.7 | 33.8 | inactive | – | –
5 | CCOc1cc(/C=C/C(=O)c2cc(CC=C(C)C)c(OC)c(CC=C(C)C)c2O)ccc1OC(=O)c1cccs1 | 4 | – | 21.4 | 7.4 | – | inactive | –
6 | COc1cc(/C=C/C(=O)c2cc(CC=C(C)C)c(OC)c(CC=C(C)C)c2O)ccc1OC(=O)c1ccc(C)s1 | – | 6.3 | 19.2 | 19.6 | inactive | – | –
7 | CCOc1cc(/C=C/C(=O)c2cc(CC=C(C)C)c(OC)c(CC=C(C)C)c2O)ccc1OC(=O)/C=C/c1ccncc1 | – | – | 13.5 | – | inactive | inactive | growth inhibition (GI) (MDA-MB-231): inactive
8 | CCOc1cc(/C=C/C(=O)c2cc(CC=C(C)C)c(OC)c(CC=C(C)C)c2O)ccc1OCOC | 6.3 | – | 13.1 | 29.9 | – | inactive | –
9 | COc1ccc(/C=C/C(=O)c2cc(CC=C(C)C)c(OC)c(CC=C(C)C)c2O)cc1 | 29.5 | 32 | 24.6 | 14.5 | – | – | –
10 | COc1ccc(/C=C/C(=O)c2cc(CC=C(C)C)c(OC)c(CC=C(C)C)c2O)cc1[N+](=O)[O-] | 85.4 | 23 | 21.2 | 23.4 | – | – | viability at 10 µM (HEL [7]): 30.6%; Activity (HEL [8]): 10.1%; viability at 5 µM (HEL [9]): 90%; Activity (HEL [10]): 5.3%; Activity (HEL [11]): 0.8%; Activity (HEL [12]): 3.9%; Activity (HEL [13]): Active; Activity (HEL [14]): 47.6%; Activity (HEL [4]): Dose-dependent effect; IC50 (HEL [4]): 4350 nM; Activity (HEL [15]): 11.6%; Activity (HEL [16]): inactive; Activity (HEL [17]): Active
11 | COc1cc(/C=C/C(=O)c2cc(CC=C(C)C)c(OC)c(CC=C(C)C)c2O)ccc1OC(=O)Cc1cc2ccccc2[nH]1 | – | – | 29.9 | 28.3 | inactive | inactive | –
12 | COc1ccc(/C=C/C(=O)c2cc(CC=C(C)C)c(OC)c(CC=C(C)C)c2O)cc1Br | – | 18.9 | 20.9 | 30.2 | inactive | – | –
13 | COc1c(CC=C(C)C)cc(C(=O)/C=C/c2ccc(N(C)C)cc2)c(O)c1CC=C(C)C | – | – | 11.6 | 21.5 | inactive | inactive | –
14 | COCOc1ccc(/C=C/C(=O)c2cc(CC=C(C)C)c(OC)c(CC=C(C)C)c2O)cc1OC | – | 3.9 | 17.3 | 14 | inactive | – | –
15 | COc1ccc(/C=C/C(=O)c2cc(CC=C(C)C)c(OC)c(CC=C(C)C)c2O)cc1Cl | 11.7 | 31.9 | 31.8 | 26.5 | – | – | –
16 | COc1ccc(/C=C/C(=O)c2cc(CC=C(C)C)c(OC)c(CC=C(C)C)c2O)cc1F | 12.3 | 19.3 | – | 12.1 | – | – | growth inhibition (GI) (PC-3 [6]): inactive
17 | CCOc1cc(/C=C/C(=O)c2cc(CC=C(C)C)c(OC)c(CC=C(C)C)c2O)ccc1OC(=O)c1ccco1 | – | – | 12.7 | – | inactive | inactive | growth inhibition (GI) (MDA-MB-231): inactive
18 | COc1cc(/C=C/C(=O)c2cc(CC=C(C)C)c(OC)c(CC=C(C)C)c2O)cc(OC)c1OC | 23.6 | – | 15 | 26.2 | – | inactive | –
19 | COc1ccc(/C=C/C(=O)c2cc(CC=C(C)C)c(OC)c(CC=C(C)C)c2O)cc1OC | – | 7.5 | 10.6 | 19 | inactive | – | –
20 | COc1cc(/C=C/C(=O)c2cc(CC=C(C)C)c(OC)c(CC=C(C)C)c2O)ccc1OC(=O)c1ccc(N(C)C)cc1 | – | 8.1 | 36.5 | 38.5 | inactive | – | –
21 | COc1cc(/C=C/C(=O)c2cc(CC=C(C)C)c(OC)c(CC=C(C)C)c2O)ccc1O | 22.2 | – | 26 | 19.3 | – | inactive | –
22 | COc1cc(/C=C/C(=O)c2cc(CC=C(C)C)c(OC)c(CC=C(C)C)c2O)ccc1OC(=O)c1cccnc1 | 5.7 | – | 23 | – | – | inactive | growth inhibition (GI) (MDA-MB-231): inactive
23 | C=CCOc1ccc(/C=C/C(=O)c2cc(CC=C(C)C)c(OC)c(CC=C(C)C)c2O)cc1OCC | – | – | 13.4 | 27.7 | inactive | inactive | –
